Published values of several laboratories.
Compare with care: the assays were run in different laboratories.
Target: Histamine H1 receptor (HRH1, Homo sapiens, UniProt P35367)

SMILES | read-out | technique | setting | Ki
O=C1NC(=O)C(c2ccccc2)(c2ccc(OCCCN3CCCCC3)cc2)N1 (centres unmarked) | ligand displacement | radioligand | cell membranes | 6150 nM
O=C1CCCc2cc(OCc3ccc(OCCCN4CCCCC4)cc3)ccc21 | ligand displacement | radioligand | cell membranes | 1970 nM
CN(C)CCOC1c2ccccc2C=Cc2ccccc21 | cell-free assay | radioligand | – | 0.316 nM
O=C1CCCc2cc(OCCCN3CCCCC3)ccc21 | ligand displacement | radioligand | cell membranes | 3470 nM
CCCNc1nc2ccccc2n1Cc1ccc(Cl)cc1 | cell-free assay | radioligand | – | 6.2 nM
CN(C)c1ccc(/C=C/C=C2\CCc3cc(OCCCN4CCCCC4)ccc3C2=O)cc1 | ligand displacement | radioligand | cell membranes | 881 nM
O=C1NC(c2ccccc2)(c2ccccc2)C(=O)N1CCCN1CCCCC1 | ligand displacement | radioligand | cell membranes | 6310 nM
CCCCN1CCC(COC(=O)c2ccc(N)c(OCF)c2)CC1 | cell-free assay | radioligand | – | > 10000 nM
CN1CCC(=C2c3ccccc3CCc3ccccc32)CC1 | cell-free assay | radioligand | – | 0.251 nM
CCc1nc2cc(OCCCCN3CCC(c4cccc(Cl)c4Cl)CC3)ccc2s1 | ligand displacement | radioligand | – | 690 nM
CN1CCN(C2c3ccccc3C=Cc3ccccc32)CC1 | cell-free assay | radioligand | – | 2 nM
O=C1CCCc2ccc(OCCCN3CCCCC3)cc21 | ligand displacement | radioligand | cell membranes | 3720 nM
CN1CCC(=C2c3ccccc3CCc3cccnc32)CC1 | cell-free assay | – | – | 0.0631 nM
Cc1nc2cc(OCCCCN3CCN(c4cccc(Cl)c4Cl)CC3)ccc2s1 | ligand displacement | radioligand | – | 57 nM
